Sampled rows, rich in hits. Any-hit rate of the full collection: about 2.3%.
CHT inh: inhibits the human high affinity choline transporter; B-score at 10 µM; CHT-expressing cells, membrane potential dye, choline response; active compounds read low; Q9GZV3; hit rate 0.86% among 310,000;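 active = B-score over 3 SD under the library average, and starting fluorescence ratio not unusually high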;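 also: choline stimulus applied at its EC90 after an EC20 pre-addition; B-score computed on integrated fluorescence ratio after choline addition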
NR2F2 inh: blocks human COUP-TFII nuclear receptor; P24468; HEK293T NGFI-A luciferase reporter, luminescence; inhibition, % at 8.6 µM; hit rate 0.7% among 370,000;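 active = inhibition above a per-plate cutoff, mean inhibition of test wells between control levels plus 3 SD, cut at about 38% in these data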;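 also: cells cotransfected with COUP-TFII expression vector driving the NGFI-A reporter; 0% = median of COUP-TF2 test wells and 100% = reporter-only cells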
Target sequence (P24468 whole entry, looked up): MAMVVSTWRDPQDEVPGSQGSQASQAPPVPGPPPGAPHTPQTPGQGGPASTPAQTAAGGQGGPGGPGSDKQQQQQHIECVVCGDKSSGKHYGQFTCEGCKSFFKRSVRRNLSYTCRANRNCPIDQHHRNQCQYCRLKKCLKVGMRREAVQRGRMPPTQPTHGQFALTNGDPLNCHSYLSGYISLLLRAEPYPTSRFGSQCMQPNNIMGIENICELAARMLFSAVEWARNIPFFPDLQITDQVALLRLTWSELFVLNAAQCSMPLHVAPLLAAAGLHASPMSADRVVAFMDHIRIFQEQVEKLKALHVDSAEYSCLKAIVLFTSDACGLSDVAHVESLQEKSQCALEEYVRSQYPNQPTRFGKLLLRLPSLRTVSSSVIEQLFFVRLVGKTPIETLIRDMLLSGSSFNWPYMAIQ
NR2E3 ag-1: activates human photoreceptor nuclear receptor NR2E3. Q9Y5X4. GST-NR2E3/biotin-RetCOR TR-FRET, 1536-well. inhibition of corepressor binding, % at 4.78 µM. hit rate 0.12% among 320,000;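 active = percent inhibition above the cutoff of mean plus 3 SD of all tested compounds, set per screening campaign, cut at about 20% in these data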;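 also: 0% = DMSO wells and 100% = biotin wells as full block of FRET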
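Material: NR2E3–RetCOR corepressor complex / Incubation: Compound–protein incubation for 5 h at 4 °C / Dosing: compound at 4.8 µM, single dose / Detection: time-resolved FRET / Benchmarks: high control biotin, low control 0.6% DMSO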
NR2E3 ag-2: agonists of human NR2E3 nuclear receptor. Q9Y5X4. inhibition of corepressor binding, % at 3.98 µM. CHO-S Gal4-NCOR/VP16-NR2E3 two-hybrid, luciferase. hit rate 0.35% among 360,000;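 active = inhibition above the mean of all tested compounds plus 3 SD, cut at about 70% in these data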;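 also: 0% = DMSO with NR2E3 transfected cells and 100% = cells lacking NR2E3 construct; higher means lower luciferase signal from less NR2E3 corepressor binding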
GalR3 antag: antagonists of human GalR3; O60755; HEK293 GalR3-CNG cAMP membrane potential fluorescence; galR3 body fused to GalR1 C-terminus; inhibition, % at 3 µM; hit rate 0.44% among 360,000; AID 651719;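 active = inhibition above the screen-wide average plus 3 SD, cut at about 13% in these data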;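 also: forskolin and galanin both at EC90 stimulate the cells; cAMP rise reported by CNG channel membrane potential dye signal; 0% = forskolin plus galanin with DMSO and 100% = forskolin alone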
CHT allo act: human CHT allosteric activation; AID 488977; CHT-expressing cells, membrane potential dye, choline EC20; active compounds read high; LV-AA mutant CHT in HEK293 cells; B-score at 10 µM; hit rate 0.49% among 310,000;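 active = initial fluorescence not abnormally high and integrated response B-score, plate-corrected, over 3 SD above library mean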
Gal4-VP16 ctr: counter-screen for COUP-TFII antagonists: inhibitors of VP16; shares compounds with NR2F2 inh; HEK293 Gal4-VP16 luciferase reporter, luminescence; AID 687007; inhibition, % at 8.5 µM; hit rate 25% among 2,500; in the data active = inhibition above about 13%
NR2F2 inh conf: confirmation of human COUP-TFII (NR2F2) inhibitors. shares compounds with NR2F2 inh. HEK293 NGFI-A luciferase reporter, luminescence. inhibition, % at 8.5 µM. hit rate 45% among 2,500;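 active = mean inhibition over three repeats above a set limit taken from the earlier primary screen, cut at about 38% in these data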;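 also: 100% = cells given the luciferase reporter alone without the COUP-TF2 vector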
The depositor's hits bear a star; i = inactive; . = no result given.

SMILES	CHT inh	NR2F2 inh	NR2E3 ag-1	NR2E3 ag-2	GalR3 antag	CHT allo act	Gal4-VP16 ctr	NR2F2 inh conf
CCOC(=O)N1CCN(CC(O)COc2ccccc2C(C)C)CC1 (stereo not given)	i	2	-1	-43	-2	i	.	.
COc1ccc(C(=O)c2no[n+]([O-])c2C(=O)c2ccc(OC)cc2)cc1	i	-7	-3	-21	3	i	.	.
COc1ccc(NC(=O)C2CCN(S(=O)(=O)c3ccc(N4CCCC4=O)cc3)CC2)c(OC)c1	i	3	-1	11	-7	i	.	.
CCC(C)NC(=O)CN1C(=O)C2CCCCN2C(=O)c2ccccc21 (stereo not given)	.	-24	.	.	.	.	.	.
O=C(CCc1ccccc1)N[C@H]1[C@H](OCc2ccccc2)CCC[C@@]12C(=O)N(Cc1ccccc1)c1ccc(-c3ccsc3)cc12	.	6	.	.	.	.	.	.
O=C(c1ccco1)N1CCCC(c2nc(-c3ccc(S(=O)(=O)NCc4ccccc4)cc3)no2)C1 (stereo not given)	i	51*	2	28	-9	i	-4	21
O=C1CSc2ccc(C(=O)Nc3cccc(S(=O)(=O)Nc4ccc(Br)cc4)c3)cc2N1	i	75*	8	31	-3	i	0	32
Nc1ccc2c(C(F)(F)F)cc(C(F)(F)F)nc2n1	i	-3	2	-25	2	i	.	.
CN(C)c1cccc(-c2cnc(N3CCC(C(N)=O)CC3)nc2)c1	.	-3	.	.	.	.	.	.
O=C(Nc1ccccc1Oc1ccccc1)NC1CCCCN(Cc2ccc(Cl)cc2)C1=O (stereo not given)	.	1	.	.	.	.	.	.
O=C(c1ccc(Cl)cc1)C1CCN(c2ncnc3sccc23)CC1	.	69*	.	.	.	.	0	56*
CCOC(=O)c1c(NC(=S)N2CCN(C)CC2)sc2c1CCN(C(=O)OCC)C2	i	39*	3	32	-2	i	1	8
CC1CN(c2nc3ccccc3nc2SCC(=O)N2CCN(S(=O)(=O)c3ccccc3)CC2)CC(C)O1 (stereo not given)	.	43*	.	.	.	.	3	10
Cc1c(NC(=O)C2CCCN(S(=O)(=O)c3c(C(C)C)cc(C(C)C)cc3C(C)C)C2)c(=O)n(-c2ccccc2)n1C (stereo not given)	.	13	.	.	.	.	.	.
O=C(Nc1ccc(-c2nc3ccccc3o2)c(O)c1)c1cc(-n2cnnc2)ccc1Cl	i	44*	-3	-1	-3	i	-8	17
CCN(CC)c1ccc(NS(=O)(=O)c2cn(C)c(=O)n(C)c2=O)c(C)c1	i	78*	-4	-10	.	i	-13	-7
COc1ccc(-n2c(C)c([N+](=O)[O-])c3ccc(O)c(CN(C)C)c32)cc1	i	41*	0	-34	-6	i	29*	33
CCCc1c(-c2ccc(OC)cc2)ncn1CCc1ccccc1OC	.	47*	.	.	0	.	-8	-6
C/C(=N/NC(=O)CN(c1ccccc1)S(=O)(=O)c1ccccc1)c1ccccc1O	i	41*	1	5	-1	i	-8	3
CCN(CC)S(=O)(=O)c1cc(NC(=O)C2CC(=O)N(Cc3ccccc3)C2)ccc1Cl (stereo not given)	.	53*	0	8	-5	.	1	25
CCn1c(CNc2ccc(C(=O)O)cc2)nc2ccccc21	i	1	-2	-2	-1	i	.	.
COc1cccc(OC)c1NC(=O)OC1CCC12CCC(c1ccccc1)CC2 (stereo not given)	.	-5	.	.	.	.	.	.
CNC(=O)NC(=O)C(C)OC(=O)c1c2c(nc3ccccc13)/C(=C/c1cccs1)CC2 (stereo not given)	i	46*	1	-55	-2	i	-37	-15
CCn1c(C)cc(C(=O)CN2C(=O)c3ccccc3S2(=O)=O)c1C	.	41*	1	36	-9	.	41*	72*
O=C(CCCc1ccccc1)NC1CC1	i	-20	-1	-28	-2	i	.	.
Cc1nn(C)c(C)c1NC(=O)COc1ccc(Cl)cc1Br	.	51*	-4	17	53*	.	4	50*
